Measured values from different studies.
Compare with care: the assays were run in different laboratories.
Target: Discoidin domain-containing receptor 2 (DDR2, Homo sapiens, UniProt Q16832)
Sequence (Q16832 22-855, as in one of the studies): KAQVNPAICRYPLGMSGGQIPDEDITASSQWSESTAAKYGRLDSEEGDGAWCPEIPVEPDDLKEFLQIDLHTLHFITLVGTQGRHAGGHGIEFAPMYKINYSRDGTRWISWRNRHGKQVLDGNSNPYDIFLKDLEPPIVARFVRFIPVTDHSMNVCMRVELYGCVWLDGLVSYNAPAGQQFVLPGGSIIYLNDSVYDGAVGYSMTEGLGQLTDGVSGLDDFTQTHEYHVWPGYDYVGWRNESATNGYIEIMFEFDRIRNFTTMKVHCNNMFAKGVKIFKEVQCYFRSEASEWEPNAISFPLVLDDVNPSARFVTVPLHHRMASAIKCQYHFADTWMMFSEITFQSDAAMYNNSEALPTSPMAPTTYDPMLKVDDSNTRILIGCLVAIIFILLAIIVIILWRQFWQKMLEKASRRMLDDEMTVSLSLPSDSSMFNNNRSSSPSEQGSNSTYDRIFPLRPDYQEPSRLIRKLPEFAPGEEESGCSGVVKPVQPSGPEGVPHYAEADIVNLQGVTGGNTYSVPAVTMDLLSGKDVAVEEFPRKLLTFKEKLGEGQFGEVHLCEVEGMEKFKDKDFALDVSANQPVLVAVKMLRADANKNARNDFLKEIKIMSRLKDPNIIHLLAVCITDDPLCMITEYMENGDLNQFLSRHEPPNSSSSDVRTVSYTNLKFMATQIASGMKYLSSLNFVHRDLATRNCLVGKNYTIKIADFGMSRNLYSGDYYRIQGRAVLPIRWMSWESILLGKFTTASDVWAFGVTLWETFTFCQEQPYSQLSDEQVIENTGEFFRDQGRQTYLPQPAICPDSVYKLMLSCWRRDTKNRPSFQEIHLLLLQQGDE

CCCS(=O)(=O)Nc1ccc(F)c(C(=O)c2c[nH]c3ncc(-c4ccc(Cl)cc4)cc23)c1F
inhibition (enzyme activity; inhibitor; 1 µM): < 10%

Cc1noc([C@H]2C[C@@H](c3ccc(C(F)(F)F)cc3)CN(C(=O)N3CCS(=O)(=O)C3)C2)n1
remaining binding (cell-free assay; competition with immobilised ligand; 1 µM): 74%

CC(C)(C)c1nc(-c2cccc(NS(=O)(=O)c3c(F)cccc3F)c2F)c(-c2ccnc(N)n2)s1
remaining activity (enzyme activity; inhibitor; radiometric; 1 µM): 14%

O=C(Nc1cnn(-c2csc(C(=O)NC3COC3)c2)c1)Nc1ccccc1Cl
remaining activity (enzyme activity; inhibitor; 5 µM): 99.8%

CCN(CC)CCNC(=O)c1c(C)[nH]c(/C=C2\C(=O)Nc3ccc(F)cc32)c1C
remaining activity (enzyme activity; inhibitor; 1 µM): 103%

CCN(CC)CCNC(=O)c1c(C)[nH]c(/C=C2\C(=O)Nc3ccc(F)cc32)c1C
inhibition (enzyme activity; inhibitor; 10 µM): 31%

CS(=O)(=O)c1cc(C2(NC(=O)c3cncc4c3cnn4-c3ccc(F)cc3)CC2)ccn1
remaining binding (cell-free assay; competition with immobilised ligand; 1 µM): 100%

O=C1NC(=O)c2cc(Nc3ccc(F)cc3)c(Nc3ccc(F)cc3)cc21
remaining signal (cell-free assay; 0.5 µM): 99.6%

COc1cc(/C=C/C(=O)CC(=O)/C=C/c2ccc(O)c(OC)c2)ccc1O
activity vs control (enzyme activity; inhibitor; 1 µM): 109%

O=C(Nc1ccc(Oc2ccc(F)cc2)cc1)N1CCc2ncccc2[C@H]1c1ccc(F)cc1
remaining binding (cell-free assay; competition with immobilised ligand; 1 µM): 100%

Cc1ccc(C(=O)NCc2ccsc2)cc1C#Cc1cn(C(C)C)c2ncnc(N)c12
activity vs control (enzyme activity; inhibitor; 1 µM): 4%

CNC(=O)Nc1ccc2c(c1)CC[C@@]21OC(=O)N(CC(=O)N(Cc2ccc(F)cc2)[C@@H](C)C(F)(F)F)C1=O
remaining binding (cell-free assay; competition with immobilised ligand; 1 µM): 75%

CC(C)(O)[C@H]1CC[C@H](Nc2ccc3ncc(-c4cccc(C(F)(F)F)c4)n3n2)CC1
remaining activity (enzyme activity; inhibitor; 1 µM): 49.5%

CC/C(=N\NC(=O)NCc1cccc(O)c1)c1ccc(O)c(C)c1O
inhibition (enzyme activity; inhibitor; 0.1 µM): 0.1%

COc1cc2c(N3CCN(C(=O)Nc4ccc(OC(C)C)cc4)CC3)ncnc2cc1OCCCN1CCCCC1
remaining signal (cell-free assay; 0.5 µM): 102%

CS(=O)(=O)N1CCCC(NC(=O)[C@H](CCC2CCCCC2)NC(=O)c2ccc(CNC(=O)c3cnc4ccccn34)cc2)C1 (stereo partly drawn)
remaining binding (cell-free assay; competition with immobilised ligand; 0.1 µM): 0%

CNC(=O)c1cc(Oc2ccc(NC(=O)Nc3ccc(Cl)c(C(F)(F)F)c3)cc2)ccn1
inhibition (enzyme activity; inhibitor; 0.3 µM): 108%

Cc1ccc(C(=O)Nc2ccc(CN3CCN(C)CC3)c(C(F)(F)F)c2)cc1C#Cc1cnc2cccnn12
remaining signal (cell-free assay; 23.5 nM): 0.3%

Cc1c[nH]c2nccc(Oc3c(F)cc(Nc4cc(Cl)nc(N)n4)cc3F)c12
remaining binding (cell-free assay; competition with immobilised ligand; 0.1 µM): 57%

CCN(CC)c1ccc(C2=NNC(=O)CC2C)cc1[N+](=O)[O-] (stereo not drawn)
remaining activity (enzyme activity; inhibitor; 10 µM): 100%

COc1cc(Cl)c(C(=O)N[C@@H](CN[C@H]2CC[C@@H](N)CC2)Cc2ccc(C#N)cc2)cc1-c1ccc(CN[C@H](C)c2ccc(C)cc2)o1
remaining activity (enzyme activity; inhibitor; 1 µM): 104%

Cc1ccc(Nc2nccc(N(C)c3ccc4c(C)n(C)nc4c3)n2)cc1S(N)(=O)=O
remaining signal (cell-free assay; 0.5 µM): 36.2%

FC(F)(F)c1ccc2c(c1)nc(-c1cccnc1)n2C1CC1
remaining binding (cell-free assay; competition with immobilised ligand; 1 µM): 100%

Cc1[nH]c(/C=C2\C(=O)Nc3ccc(F)cc32)c(C)c1C(=O)N[C@H]1CCN(C(=O)N(C)C)C1
remaining activity (enzyme activity; inhibitor; 1 µM): 107%
